In ChEMBL document CHEMBL1649151, “Urinary bactericidal activity of Doripenem versus that of levofloxacin in patients with complicated urinary tract infections or pyelonephritis” (Antimicrob Agents Chemother, 2009):
Values after ≈ are worked out from the molar mass of the structure shown.

What was measured:
Enterococcus faecalis [1] = experiment: Antimicrobial activity against Enterococcus faecalis 2215770 B-T isolated from patient with pyelonephritis by Etest; assay type: functional
Escherichia coli [2] = experiment: Antimicrobial activity against Escherichia coli 1780063 B-A isolated from patient with pyelonephritis assessed as >3-log reduction in urinary bacterial titer after 24 hrs; assay type: functional, Urine
How it was run: (§1)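 Urine was collected before dosing and on day 3 of i.v. therapy (steady state), in 4-h intervals from infusion start (0–4 to 20–24 h), stored at −80°C and sterile filtered. It was serially diluted twofold (1:0 to 1:131,072) in the patient's drug-free pre-dose urine. Microdilution used an inoculum of 1.0 x 10^6–9.5 x 10^6 CFU/ml, incubated 18 h at 37°C, then subcultured 24 h on blood agar. The endpoint was >99.9% kill, reported as reciprocal titer.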

Escherichia coli [3] = experiment: Antimicrobial activity against Escherichia coli 1821385 B-C isolated from patient with pyelonephritis assessed as >3-log reduction in urinary bacterial titer after 20 hrs; assay type: functional, Urine
How it was run: (§2)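 Urine was collected on day 3 of i.v. therapy (steady state) over 4-h intervals from infusion start (0–4 to 20–24 h), stored at –80°C and sterile filtered. It was serially diluted twofold (1:0 up to 1:131,072) in the patient's own pre-dose drug-free urine. Microdilution used a final inoculum of 1.0 x 10^6 to 9.5 x 10^6 CFU/ml, incubated 18 h at 37°C in air. 10 µl was subcultured onto 5% blood Columbia agar for 24 h at 37°C. The bactericidal endpoint was >99.9% (>3-log) kill, reported as a reciprocal titer.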

Escherichia coli [4] = experiment: Antimicrobial activity against Escherichia coli 2062717 B-P isolated from patient with pyelonephritis assessed as >3-log reduction in urinary bacterial titer after 4 hrs; assay type: functional, Urine
Escherichia coli [5] = experiment: Antimicrobial activity against Escherichia coli 2297257 B-W isolated from patient with pyelonephritis assessed as >3-log reduction in urinary bacterial titer after 16 hrs; assay type: functional, Urine
Pseudomonas aeruginosa [6] = experiment: Antimicrobial activity against Pseudomonas aeruginosa 2062713 B-Q isolated from patient with pyelonephritis by Etest; assay type: functional
Enterococcus faecalis [7] = experiment: Antimicrobial activity against Enterococcus faecalis 2215770 B-T isolated from patient with pyelonephritis assessed as >3-log reduction in urinary bacterial titer after 12 hrs; assay type: functional, Urine; how it was run: as §1
[8] = tested on: Staphylococcus haemolyticus; experiment: Antimicrobial activity against Staphylococcus haemolyticus 1949819 B-M isolated from patient with pyelonephritis assessed as >3-log reduction in urinary bacterial titer after 8 hrs; assay type: functional, Urine
Escherichia coli [9] = experiment: Antimicrobial activity against Escherichia coli 1949826 B-L isolated from patient with pyelonephritis assessed as >3-log reduction in urinary bacterial titer after 4 hrs; assay type: functional, Urine
How it was run: (§3)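 Patient urine was collected on day 3 of i.v. therapy (steady state) over 4-h intervals after infusion start, stored at –80°C, and sterile filtered. It was twofold serially diluted (1:0 to 1:131,072) in the patient's own pre-dose drug-free urine, inoculated to 1.0 x 10^6–9.5 x 10^6 CFU/ml, and incubated for 18 h at 37°C. Subcultures were grown on blood agar for 24 h. The UBT is the reciprocal of the highest dilution giving >99.9% kill.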

Escherichia coli [10] = experiment: Antimicrobial activity against Escherichia coli 1889646 B-F isolated from patient with pyelonephritis assessed as >3-log reduction in urinary bacterial titer after 20 hrs; assay type: functional, Urine; how it was run: as §2
Escherichia coli [11] = experiment: Antimicrobial activity against Escherichia coli 2297257 B-W isolated from patient with pyelonephritis assessed as >3-log reduction in urinary bacterial titer after 8 hrs; assay type: functional, Urine
Escherichia coli [12] = experiment: Antimicrobial activity against Escherichia coli 1949826 B-L isolated from patient with pyelonephritis assessed as >3-log reduction in urinary bacterial titer after 12 hrs; assay type: functional, Urine; how it was run: as §3
Escherichia coli [13] = experiment: Antimicrobial activity against Escherichia coli 1780063 B-A isolated from patient with pyelonephritis assessed as >3-log reduction in urinary bacterial titer after 12 hrs; assay type: functional, Urine; how it was run: as §1
Enterococcus faecalis [14] = experiment: Antimicrobial activity against Enterococcus faecalis 2297262-10 B-V isolated from patient with pyelonephritis assessed as >3-log reduction in urinary bacterial titer after 16 hrs; assay type: functional, Urine; how it was run: as §1
Staphylococcus aureus [15] = experiment: Antimicrobial activity against Staphylococcus aureus 2215767-9 B-S isolated from patient with pyelonephritis assessed as >3-log reduction in urinary bacterial titer after 12 hrs; assay type: functional, Urine
Escherichia coli [16] = experiment: Antimicrobial activity against Escherichia coli 1655646 A-Y isolated from patient with pyelonephritis assessed as >3-log reduction in urinary bacterial titer after 8 hrs; assay type: functional, Urine; how it was run: as §1
Escherichia coli [17] = experiment: Antimicrobial activity against Escherichia coli 1655646 A-Y isolated from patient with pyelonephritis assessed as >3-log reduction in urinary bacterial titer after 24 hrs; assay type: functional, Urine; how it was run: as §1
Escherichia coli [18] = experiment: Antimicrobial activity against Escherichia coli 1889647 B-H isolated from patient with pyelonephritis assessed as >3-log reduction in urinary bacterial titer after 16 hrs; assay type: functional, Urine; how it was run: as §2
Escherichia coli [19] = experiment: Antimicrobial activity against Escherichia coli 1780064 A-X isolated from patient with pyelonephritis assessed as >3-log reduction in urinary bacterial titer after 8 hrs; assay type: functional, Urine; how it was run: as §2
[20] = tested on: Staphylococcus epidermidis; experiment: Antimicrobial activity against Staphylococcus epidermidis 2297262-9 B-V isolated from patient with pyelonephritis assessed as >3-log reduction in urinary bacterial titer after 16 hrs; assay type: functional, Urine
Pseudomonas aeruginosa [21] = experiment: Antimicrobial activity against Pseudomonas aeruginosa 1821383 B-E isolated from patient with pyelonephritis assessed as >3-log reduction in urinary bacterial titer after 16 hrs; assay type: functional, Urine
Enterococcus faecalis [22] = experiment: Antimicrobial activity against Enterococcus faecalis 2297262-10 B-V isolated from patient with pyelonephritis assessed as >3-log reduction in urinary bacterial titer after 24 hrs; assay type: functional, Urine; how it was run: as §1
Enterococcus faecalis [23] = experiment: Antimicrobial activity against Enterococcus faecalis 2215767-10 B-S isolated from patient with pyelonephritis by Etest; assay type: functional
Pseudomonas aeruginosa [24] = experiment: Antimicrobial activity against Pseudomonas aeruginosa 1821383 B-E isolated from patient with pyelonephritis assessed as >3-log reduction in urinary bacterial titer after 12 hrs; assay type: functional, Urine
Escherichia coli [25] = experiment: Antimicrobial activity against Escherichia coli 2062716 B-R isolated from patient with pyelonephritis assessed as >3-log reduction in urinary bacterial titer after 12 hrs; assay type: functional, Urine; how it was run: as §3
[26] = tested on: Staphylococcus epidermidis; experiment: Antimicrobial activity against Staphylococcus epidermidis 1949822 B-J isolated from patient with pyelonephritis assessed as >3-log reduction in urinary bacterial titer after 20 hrs; assay type: functional, Urine
Pseudomonas aeruginosa [27] = experiment: Antimicrobial activity against Pseudomonas aeruginosa 1821383 B-E isolated from patient with pyelonephritis assessed as >3-log reduction in urinary bacterial titer after 8 hrs; assay type: functional, Urine
Escherichia coli [28] = experiment: Antimicrobial activity against Escherichia coli 2062716 B-R isolated from patient with pyelonephritis by Etest; assay type: functional
Pseudomonas aeruginosa [29] = experiment: Antimicrobial activity against Pseudomonas aeruginosa 1821383 B-E isolated from patient with pyelonephritis assessed as >3-log reduction in urinary bacterial titer after 4 hrs; assay type: functional, Urine
[30] = tested on: Staphylococcus epidermidis; experiment: Antimicrobial activity against Staphylococcus epidermidis 1949822 B-J isolated from patient with pyelonephritis assessed as >3-log reduction in urinary bacterial titer after 16 hrs; assay type: functional, Urine
Serratia marcescens = experiment: Antimicrobial activity against Serratia marcescens 2297260 B-U isolated from patient with pyelonephritis assessed as >3-log reduction in urinary bacterial titer after 12 hrs; assay type: functional, Urine
Escherichia coli [31] = experiment: Antimicrobial activity against Escherichia coli 2062716 B-R isolated from patient with pyelonephritis assessed as >3-log reduction in urinary bacterial titer after 20 hrs; assay type: functional, Urine; how it was run: as §3
Staphylococcus aureus [32] = experiment: Antimicrobial activity against Staphylococcus aureus 1889640 A-Z isolated from patient with pyelonephritis by Etest; assay type: functional
[33] = tested on: Staphylococcus epidermidis; experiment: Antimicrobial activity against Staphylococcus epidermidis 1949822 B-J isolated from patient with pyelonephritis assessed as >3-log reduction in urinary bacterial titer after 8 hrs; assay type: functional, Urine

Structure (SMILES): C[C@@H](O)[C@H]1C(=O)N2C(C(=O)O)=C(S[C@@H]3CN[C@H](CNS(N)(=O)=O)C3)[C@H](C)[C@H]12 [DORIPENEM]
- MIC (Enterococcus faecalis [1]): 0.25 mg/L (≈ 0.595 µM)
- urinary bactericidal titer (Escherichia coli [2]): 1024 reciprocal titer
- urinary bactericidal titer (Escherichia coli [3]): 8192 reciprocal titer
- urinary bactericidal titer (Escherichia coli [4]): 32800 reciprocal titer
- urinary bactericidal titer (Escherichia coli [5]): 4096 reciprocal titer
- MIC (Pseudomonas aeruginosa [6]): 0.5 mg/L (≈ 1.19 µM)
- urinary bactericidal titer (Enterococcus faecalis [7]): 1024 reciprocal titer
- urinary bactericidal titer [8]: 128 reciprocal titer
- urinary bactericidal titer (Escherichia coli [9]): 128 reciprocal titer
- urinary bactericidal titer (Escherichia coli [10]): 65500
- urinary bactericidal titer (Escherichia coli [11]): 2048 reciprocal titer
- urinary bactericidal titer (Escherichia coli [12]): 131000 reciprocal titer
- urinary bactericidal titer (Escherichia coli [13]): 4096 reciprocal titer

Structure (SMILES): C[C@H]1COc2c(N3CCN(C)CC3)c(F)cc3c(=O)c(C(=O)O)cn1c23.C[C@H]1COc2c(N3CCN(C)CC3)c(F)cc3c(=O)c(C(=O)O)cn1c23.O [LEVOFLOXACIN]
- urinary bactericidal titer (Enterococcus faecalis [14]): 0 reciprocal titer
- urinary bactericidal titer (Staphylococcus aureus [15]): 1 reciprocal titer
- urinary bactericidal titer (Escherichia coli [16]): 2048 reciprocal titer
- urinary bactericidal titer (Escherichia coli [17]): 256 reciprocal titer
- urinary bactericidal titer (Escherichia coli [18]): 1024 reciprocal titer
- urinary bactericidal titer (Escherichia coli [19]): 512 reciprocal titer
- urinary bactericidal titer [20]: 2 reciprocal titer
- urinary bactericidal titer (Pseudomonas aeruginosa [21]): 128 reciprocal titer
- Time (Enterococcus faecalis [22]): 0 h
- MIC (Enterococcus faecalis [23]): > 32 mg/L
- urinary bactericidal titer (Pseudomonas aeruginosa [24]): 128 reciprocal titer
- urinary bactericidal titer (Escherichia coli [25]): 512 reciprocal titer
- urinary bactericidal titer [26]: 2 reciprocal titer
- urinary bactericidal titer (Pseudomonas aeruginosa [27]): 128 reciprocal titer
- MIC (Escherichia coli [28]): 0.032 mg/L
- urinary bactericidal titer (Pseudomonas aeruginosa [29]): 32 reciprocal titer
- urinary bactericidal titer [30]: 4 reciprocal titer
- urinary bactericidal titer (Serratia marcescens): 128 reciprocal titer
- urinary bactericidal titer (Escherichia coli [31]): 128 reciprocal titer
- MIC (Staphylococcus aureus [32]): 0.06 mg/L
- urinary bactericidal titer [33]: 4 reciprocal titer
